# Data reported in ChEMBL document CHEMBL4680077, “Differentiation of skeletal osteogenic progenitor cells to osteoblasts with 3,4-diarylbenzopyran based amide derivatives: Novel osteogenic agents” (Eur J Med Chem, 2016).
# Active and inactive are the calls of the source. No cut-off for these calls is given here.
# Tests used:
# Calvarial osteoblast [1] = assay: Induction of osteoblast differentiation in mouse calvarial osteoblast assessed as increase in ALP activity using PNPP as substrate at 0.000001 to 1 uM incubated activity for 48 hrs by spectrophotometric analysis relative to control; format: functional, cell-based; settings: dose lower 1e-06 µM, dose upper 1.0 µM
# Calvarial osteoblast [2] = assay: Induction of osteoblast differentiation in mouse calvarial osteoblast assessed as increase in mineralization nodules at 1 pM incubated for 15 days by alizarin-red S dye based colorimetric analysis; format: functional, cell-based; settings: time 15.0 day
# Procedure, shortened: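 Calvarial osteoblasts were seeded at 2×10³ cells/well in differentiation medium (10 mM β-glycerophosphate, ascorbic acid) and cultured ± 1 pM with medium changed every 48 h. Cells were fixed in 4% formaldehyde and stained with 40 mM alizarin red S. Dye was extracted in 10% acetic acid at 85 °C, neutralized with ammonium hydroxide and read at 405 nm. n = 3.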
# Mus musculus [3] = assay: In vivo osteogenic activity in ovariectomized BALB/c mouse assessed as increase in trabecular number at 1 to 10 mg/kg, po via gavage administered for 1 month by microCT imaging analysis; format: functional, organism-based; settings: dose 1-10 mg/kg, time 1.0 months
# Procedure, shortened: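 Ovariectomized female balb/c mice, 8 weeks old, 10 per group, received 1.0 or 10.0 mg kg-1 once daily by oral gavage (gum acacia vehicle) for 4 weeks, alongside sham and Ovx vehicle groups. Femurs were scanned by microCT. BV/TV, Tb.N and Tb.Sp were derived by the mean intercept length method. Mean ± SE.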
# Mus musculus [4] = assay: In vivo osteogenic activity in ovariectomized BALB/c mouse assessed as decrease in serum CTx at 1 to 10 mg/kg, po via gavage administered for 30 days; format: functional, organism-based; settings: dose 1-10 mg/kg, time 30.0 day
# Procedure, shortened: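 Eight-week-old female balb/c mice were ovariectomized and dosed once daily by oral gavage at 1 or 10 mg kg-1 in vehicle (gum acacia in water) for 30 days; sham and Ovx vehicle groups served as controls. Serum CTx and osteocalcin were assayed in duplicate. n = 10 per group; mean ± SEM.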
# [5] = Acute toxicity in Swiss albino mouse assessed as body weight at 300 mg/kg, po observed on day 1 (reference value: 20.38 +/- 0.24 g); format: organism-based; settings: in vivo, 24 h, time 1 day
# [6] = Acute toxicity in Swiss albino mouse assessed as body weight at 5 mg/kg, po measured on day 7 (reference value: 22.75 +/- 0.38 g); format: organism-based; settings: in vivo, 168 h, time 7 day
# [7] = Acute toxicity in Swiss albino mouse assessed as body weight at 300 mg/kg, po measured on day 7 (reference value: 22.75 +/- 0.38 g); format: organism-based; settings: in vivo, 168 h, time 7 day
# [8] = Acute toxicity in Swiss albino mouse assessed as haemoglobin level at 1000 mg/kg, po measured after 7 days (reference value: 10.86 +/- 0.87 g/dL); format: organism-based; settings: in vivo, 168 h, time 7 day
# [9] = Acute toxicity in Swiss albino mouse assessed as RBC count at 50 mg/kg, po measured after 7 days (Rvb =6.0 +/- 0.28 million/mm3); format: organism-based; settings: in vivo, 168 h, time 7 day
# [10] = Acute toxicity in Swiss albino mouse assessed as RBC count at 300 mg/kg, po measured after 7 days (Rvb =6.0 +/- 0.28 million/mm3); format: organism-based; settings: in vivo, 168 h, time 7 day
# [11] = Acute toxicity in Swiss albino mouse assessed as WBC count per thousand/mm3 at 1000 mg/kg, po measured after 7 days (reference value: 6.84 +/- 0.83 /mm3); format: organism-based; settings: in vivo, 168 h, time 7 day
# [12] = Acute toxicity in Swiss albino mouse assessed as ALKP level at 1000 mg/kg, po measured after 7 days (reference value: 379.25 +/- 27.08 U/L); format: organism-based; settings: in vivo, 168 h, time 7 day
# [13] = Acute toxicity in Swiss albino mouse assessed as albumin level at 5 mg/kg, po measured after 7 days (reference value: 3.24 +/- 0.30 g/dL); format: organism-based; settings: in vivo, 168 h, time 7 day
# [14] = Acute toxicity in Swiss albino mouse assessed as albumin level at 1000 mg/kg, po measured after 7 days (reference value: 3.24 +/- 0.30 g/dL); format: organism-based; settings: in vivo, 168 h, time 7 day
# [15] = Acute toxicity in Swiss albino mouse assessed as creatinine level at 1000 mg/kg, po measured after 7 days (reference value: 0.97 +/- 0.07 mg/dL); format: organism-based; settings: in vivo, 168 h, time 7 day
# [16] = Acute toxicity in Swiss albino mouse assessed as malondialdehyde level at 50 mg/kg, po measured after 7 days (reference value: 0.14 +/- 0.01 nM/mg); format: organism-based; settings: in vivo, 168 h, time 7 day
# [17] = Acute toxicity in Swiss albino mouse assessed as absolute brain weight at 1000 mg/kg, po measured after 7 days (reference value: 0.37 +/- 0.02 g); format: organism-based; settings: in vivo, 168 h, time 7 day
# [18] = Acute toxicity in Swiss albino mouse assessed as absolute uterus weight at 50 mg/kg, po measured after 7 days (reference value: 0.27+/- 0.07 g); format: organism-based; settings: in vivo, 168 h, time 7 day
# [19] = Acute toxicity in Swiss albino mouse assessed as absolute ovary weight at 300 mg/kg, po measured after 7 days (reference value: 0.04+/- 0.02 g); format: organism-based; settings: in vivo, 168 h, time 7 day
# [20] = Acute toxicity in Swiss albino mouse assessed as relative liver weight at 50 mg/kg, po measured after 7 days (reference value: 6.81 +/- 2.14 %); format: organism-based; settings: in vivo, 168 h, time 7 day
# [21] = Acute toxicity in Swiss albino mouse assessed as relative kidney weight at 50 mg/kg, po measured after 7 days (reference value: 1.25 +/- 0.08 %); format: organism-based; settings: in vivo, 168 h, time 7 day
# [22] = Acute toxicity in Swiss albino mouse assessed as relative kidney weight at 300 mg/kg, po measured after 7 days (reference value: 1.25 +/- 0.08 %); format: organism-based; settings: in vivo, 168 h, time 7 day
# [23] = Acute toxicity in Swiss albino mouse assessed as relative kidney weight at 1000 mg/kg, po measured after 7 days (reference value: 1.25 +/- 0.08 %); format: organism-based; settings: in vivo, 168 h, time 7 day
# [24] = Acute toxicity in Swiss albino mouse assessed as relative uterus weight at 5 mg/kg, po measured after 7 days (reference value: 1.63 +/- 0.71 %); format: organism-based; settings: in vivo, 168 h, time 7 day
# Calvarial osteoblast [25] = assay: Induction of osteoblast differentiation in mouse calvarial osteoblast assessed as increase in ALP activity using PNPP as substrate at 1 pM incubated for 48 hrs by spectrophotometric analysis; format: functional, cell-based
structure (smiles),measurement,setting,value
CCCCN(C)C(=O)CCCCOc1ccc([C@H]2c3ccc(OC)cc3OC(C)(C)[C@@H]2c2ccccc2)cc1,Activity,Calvarial osteoblast [1],Active
same,Activity,Calvarial osteoblast [2],Active
same,Activity,Mus musculus [3],Active
same,Activity,Mus musculus [4],Active
same,Activity,[5],19.61 g
same,Activity,[6],24.25 g
same,Activity,[7],23.31 g
same,Activity,[8],11.35 g/dL
same,Activity,[9],8.16 million/mm3
same,Activity,[10],7.31 million/mm3
same,Activity,[11],5.1 /mm3
same,Activity,[12],378.12 U/L
same,Activity,[13],3.97 g/dL
same,Activity,[14],3.98 g/dL
same,Activity,[15],0.69 mg/dL
same,Activity,[16],0.14 nM/mg
same,Activity,[17],0.33 g
same,Activity,[18],0.24 g
same,Activity,[19],0.06 g
same,Activity,[20],5.17%
same,Activity,[21],1.09%
same,Activity,[22],1.14%
same,Activity,[23],1.44%
same,Activity,[24],1.77%
same,Activity,Calvarial osteoblast [25],Active
